Laboratory results: ChEMBL document CHEMBL5107950, “Structure-based design of haloperidol analogues as inhibitors of acetyltransferase Eis from Mycobacterium tuberculosis to overcome kanamycin resistance” (RSC Med Chem, 2021)
Values after ≈ are worked out from the molar mass of the structure shown.

Tests used:
[1] = tested on: Mycobacterium tuberculosis; experiment: Potentiation of kanamycin-induced antibacterial activity against Mycobacterium tuberculosis H37Rv assessed as kanamycin MIC incubated for 1 day followed by kanamycin addition for 6 days and by Alamar blue assay; format: functional; conditions: 168 h, time 7 day
Method in brief: (§1)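 Mtb in 7H9 + 10% ADC, 0.05% Tween 80, 0.4% glycerol at 37 °C. Inoculum adjusted to OD600 0.2, diluted 1:25. Cells preincubated 24 h at 37 °C with compound (100 µL of 200 µM solution). KAN then added: H37Rv at 2.5 and 1.25 µg/mL; K204 at 10, 5, 2.5, 1.25 µg/mL. Incubated 6 days, AlamarBlue added, colour read at 24 and 48 h. MIC = lowest KAN with no colour change. At least twice in duplicate.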

[2] = tested on: Mycolicibacterium smegmatis; experiment: Antibacterial activity against Mycobacterium smegmatis mc2 155 assessed as inhibition of bacterial growth incubated upto 3 weeks hrs by resazurin dye based double-dilution method; format: functional; conditions: mc2 155, 504 h
Method in brief: (§2)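 Double-dilution broth MIC. Media: M. smegmatis, Mueller-Hinton; M. abscessus, 7H9 + 0.05% Tween80 + 0.4% glycerol; mc²6230, 7H9 + 0.05% tyloxapol, 0.5% glycerol, 10% OADC, 0.2% casamino acids, 24 µg/mL pantothenate; other mycobacteria, 7H9 + 0.05% Tween80, 0.4% glycerol, 10% ADC. Inoculum from agar set to 0.5 McFarland, then diluted 1:100.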

[3] = tested on: Mycobacterium tuberculosis; experiment: Antibacterial activity against Mycobacterium tuberculosis H37Ra ATCC NRS22 assessed as inhibition of bacterial growth incubated upto 3 weeks hrs by resazurin dye based double-dilution method; format: functional; conditions: H37Ra ATCC NRS22, 504 h; method in brief: as §2
[4] = tested on: Mycobacteroides abscessus; experiment: Antibacterial activity against Mycobacterium abscessus ATCC 19977 assessed as inhibition of bacterial growth incubated upto 3 weeks hrs by resazurin dye based double-dilution method; format: functional; conditions: ATCC 19977, 504 h; method in brief: as §2
N-acetyltransferase Eis [5] = target: T1, N-acetyltransferase Eis (Mycobacterium tuberculosis (strain ATCC 25618 / H37Rv), UniProt P9WFK7); experiment: Inhibition of Mycobacterium tuberculosis Eis assessed as Eis-mediated kanamycin acetylation preincubated for 10 mins followed by substrate addition and measured for 2 to 5 mins using acetyl-CoA as substrate in presence of kanamycin by UV-Vis spectroscopy analysis
T1 sequence (P9WFK7 whole entry): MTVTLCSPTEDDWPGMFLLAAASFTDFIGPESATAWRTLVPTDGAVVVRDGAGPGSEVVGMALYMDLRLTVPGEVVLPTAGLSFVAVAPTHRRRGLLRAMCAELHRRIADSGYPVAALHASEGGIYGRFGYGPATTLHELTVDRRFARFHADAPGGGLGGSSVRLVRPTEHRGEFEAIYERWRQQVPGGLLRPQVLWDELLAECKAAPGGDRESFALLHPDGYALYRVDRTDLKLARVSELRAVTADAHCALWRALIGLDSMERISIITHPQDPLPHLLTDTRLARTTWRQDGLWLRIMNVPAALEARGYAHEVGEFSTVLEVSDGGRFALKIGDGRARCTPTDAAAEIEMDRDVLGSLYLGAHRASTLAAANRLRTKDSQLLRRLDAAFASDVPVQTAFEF
Method in brief: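 Recombinant Eis (1 µM) mixed with KAN (400 µM) in 50 mM Tris-HCl pH 8.0 and preincubated 10 min with 5-fold serially diluted inhibitor (10% DMSO in buffer). Reaction started with AcCoA and DTNB (2 mM each, as added). Absorbance read every 30 s for 20 min. Initial rates (first 2-5 min) fitted to Hill plot for IC50. At least triplicate.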

[6] = tested on: Mycobacterium intracellulare; experiment: Antibacterial activity against Mycobacterium intracellulare ATCC 13950 assessed as inhibition of bacterial growth incubated upto 3 weeks hrs by resazurin dye based double-dilution method; format: functional; conditions: ATCC 13950, 504 h; method in brief: as §2
Mycobacterium avium = experiment: Antibacterial activity against Mycobacterium avium ATCC 25921 assessed as inhibition of bacterial growth incubated upto 3 weeks hrs by resazurin dye based double-dilution method; format: functional; conditions: ATCC 25921, 504 h; method in brief: as §2
[7] = tested on: Mycobacterium tuberculosis; experiment: Potentiation of kanamycin-induced antibacterial activity against Mycobacterium tuberculosis K204 assessed as kanamycin MIC incubated for 1 day followed by kanamycin addition for 6 days and by Alamar blue assay; format: functional; conditions: K204, 168 h, time 7 day; method in brief: as §1
N-acetyltransferase Eis [8] = target: T1, N-acetyltransferase Eis; experiment: Competitive inhibition of Mycobacterium tuberculosis Eis assessed as reduction in Eis-mediated kanamycin acetylation preincubated for 10 mins followed by substrate addition and measured for 2 to 5 mins using acetyl-CoA as substrate in presence of kanamycin by Lineweaver-Burk plot analysis
Method in brief: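 Same DTNB-coupled Eis acetylation assay used for IC50, run as Michaelis-Menten kinetics with inhibitor at 0-1 μM. Vmax and Km from these fits used to determine mode of inhibition. Quadruplicate.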

[9] = tested on: Mycolicibacterium smegmatis; experiment: Synergistic antibacterial activity against Mycobacterium smegmatis mc2 155 assessed as fold reduction in MIC value at 8 ug/ml in presence of spectinomycin by checkerboard assay; format: functional; conditions: dose 8 µg/ml
[10] = tested on: Mycolicibacterium smegmatis; experiment: Synergistic antibacterial activity against Mycobacterium smegmatis mc2 155 assessed as fold reduction in MIC value at 8 ug/ml in presence of clarithromycin by checkerboard assay; format: functional; conditions: dose 8 µg/ml
[11] = Metabolic stability in human liver microsomes at 2 to 4 uM incubated for 30 mins by LC-MS/MS analysis; format: ADME, Microsome; conditions: dose 2-4 µM, read-out: Stability
[12] = Metabolic stability in mouse liver microsomes at 2 to 4 uM incubated for 30 mins by LC-MS/MS analysis; format: ADME, Microsome; conditions: dose 2-4 µM, read-out: Stability

| SMILES | MIC [1] [µg/mL] | MIC [2] [µM] | MIC [3] [µM] | MIC [4] [µM] | IC50 (N-acetyltransferase Eis [5]) [µM] | MIC [6] [µM] | MIC (Mycobacterium avium) [µM] | MIC [7] [µg/mL] | Ki (N-acetyltransferase Eis [8]) [µM] | fold change (FC) [9] | fold change (FC) [10] | remaining at 0.5 h [11] [%] | remaining at 0.5 h [12] [%] |
| --- | --- | --- | --- | --- | --- | --- | --- | --- | --- | --- | --- | --- | --- |
| O=C(CCCN1CCC(O)(c2ccc(F)cc2)CC1)c1ccccc1 | ≤ 1.25 | > 62.5 | > 62.5 | > 62.5 | 3.1 | > 62.5 | > 62.5 | 10 | – | – | – | – | – |
| O=C(CCCN1CCC(O)(c2ccc(F)cc2)CC1)c1ccc(F)cc1 | ≤ 1.25 | > 62.5 | > 62.5 | > 62.5 | 0.76 | > 62.5 | > 62.5 | 5 | 0.91 | 16 | 4 | – | – |
| O=C(CCCN1CCC(O)(c2ccc(F)cc2)CC1)c1ccc(Br)cc1 | ≤ 1.25 | > 62.5 | 31.3 (≈ 13.2 µg/mL) | > 62.5 | 6.6 | 62.5 (≈ 26.3 µg/mL) | 62.5 (≈ 26.3 µg/mL) | 10 | – | – | – | – | – |
| O=C(CCCN1CCC(O)(c2ccc(Br)cc2)CC1)c1ccc(F)cc1 [BROMPERIDOL] | ≤ 1.25 | > 62.5 | > 62.5 | > 62.5 | 0.52 | 62.5 (≈ 26.3 µg/mL) | 62.5 (≈ 26.3 µg/mL) | 5 | 0.24 | 16 | 4 | – | – |
| CC(C)(C)c1ccc(C(=O)CCCN2CCC(O)(c3ccc(F)cc3)CC2)cc1 | – | 62.5 (≈ 24.8 µg/mL) | 15.6 (≈ 6.2 µg/mL) | > 62.5 | 200 | 31.3 (≈ 12.4 µg/mL) | 31.3 (≈ 12.4 µg/mL) | – | – | 16 | 4 | 50 | 48 |
| O=C(CCCN1CCC(O)(c2ccc(Cl)cc2)CC1)c1ccccc1 | ≤ 1.25 | > 62.5 | 62.5 (≈ 22.4 µg/mL) | > 62.5 | 5.3 | > 62.5 | 62.5 (≈ 22.4 µg/mL) | > 10 | – | – | – | – | – |
| COc1ccc(C(=O)CCCN2CCC(O)(c3ccc(Br)cc3)CC2)cc1 | ≤ 1.25 | > 62.5 | 31.3 (≈ 13.5 µg/mL) | > 62.5 | 5.6 | > 62.5 | 62.5 (≈ 27 µg/mL) | > 10 | – | – | – | – | – |
